Measurements reported in ChEMBL document CHEMBL4152290, “1H-Benzo[d]imidazoles and 3,4-dihydroquinazolin-4-ones: Design, synthesis and antitubercular activity” (Eur J Med Chem, 2018).

Columns and labels:
[1] = Cytotoxicity against human HepG2 cells assessed as cell viability at 10 ug/ml after 72 hrs by MTT assay (reference value: 100%); assay type: cell-based; settings: read-out: Activity
Method in brief: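 Cells were grown in DMEM with 10% heat-inactivated FBS and penicillin-streptomycin, seeded at 2×10^3/well (HepG2, HaCat) or 1×10^3/well (Vero), then left 24 h. Compound was applied at 10 µg/mL final (2% DMSO) for 72 h at 37 °C, 5% CO2. MTT 1 mg/mL was added for 3 h, formazan dissolved in DMSO, and A595 read. Viability is expressed relative to 2% DMSO wells; mean ± SEM, triplicates, three independent experiments.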

[2] = Cytotoxicity against human HaCaT cells assessed as cell viability at 10 ug/ml after 72 hrs by neutral red uptake assay (reference value: 100%); assay type: cell-based; settings: read-out: Activity
Method in brief: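 Seeding was 2×10^3/well for HepG2 and HaCat and 1×10^3/well for Vero. After 24 h, cells received 10 µg/mL final (2% DMSO) for 72 h at 37 °C, 5% CO2. They were washed with PBS, given neutral red 25 µg/mL in serum-free medium for 3 h, washed, and extracted 30 min with acetic acid/EtOH/water 1:50:49. A540 was read. Viability is relative to 2% DMSO controls; mean ± SEM, three experiments in triplicate.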

[3] = Selectivity index, ratio of cytotoxic concentration for human HaCaT cells by neutral red uptake assay to MIC for Mycobacterium tuberculosis H37Rv ATCC 27294; assay type: toxicity; settings: read-out: Selectivity Index
[4] = Stability of the compound in PBS containing 10% DMSO at 25 degC measured after 3 hrs by HPLC analysis; assay type: physicochemical; settings: buffer
[5] = Stability of the compound in PBS containing 10% DMSO at 25 degC measured after 12 hrs by HPLC analysis; assay type: physicochemical; settings: buffer
[6] = Stability of the compound in PBS containing 10% DMSO at 25 degC measured after 24 hrs by HPLC analysis; assay type: physicochemical; settings: buffer
[7] = Stability of the compound in PBS containing 10% DMSO at 25 degC measured after 48 hrs by HPLC analysis; assay type: physicochemical; settings: buffer
[8] = Stability of the compound in PBS containing 10% DMSO at 37 degC measured after 24 hrs by HPLC analysis; assay type: physicochemical; settings: for remaining at 24 h: PBS containing 10% DMSO, read-out: Stability
[9] = Stability of the compound in PBS containing 10% DMSO at 37 degC measured after 48 hrs by HPLC analysis; assay type: physicochemical; settings: read-out: Stability
Danio rerio [10] = species: Danio rerio; test: Toxicity in Zebrafish AB embryos assessed as effect on larval survival rate at 3 to 20 uM; assay type: organism-based; settings: in vivo
Method in brief: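 Wild-type AB zebrafish embryos are exposed from 2 hpf to 5 dpf at 3.0, 15.0 and 20.0 µM in fish water with 1% DMSO, at 28 °C on a 14/10 h light-dark cycle. Controls are fish water alone and 1% DMSO. Survival and hatching are checked daily under a stereomicroscope.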

Danio rerio [11] = species: Danio rerio; test: Toxicity in Zebrafish AB embryos assessed as morphological alteration by measuring effect on body length of larvae at 20 uM measured at 2 to 5 days post fertilization by stereomicroscopic method; assay type: organism-based; settings: in vivo
Method in brief: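 AB embryos are treated from 2 hpf to 5 dpf at 3.0, 15.0 and 20.0 µM in fish water with 1% DMSO, at 28 °C. Controls are fish water and 1% DMSO. Larvae are photographed under a stereomicroscope (3×) at 2 and 5 dpf, n = 30. Body length (µm), ocular distance (µm) and eye surface area (µm²) are measured from the images.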

Question: For `O=C(CSc1nc2ccccc2c(=O)[nH]1)NC1CCCCC1`, which viability at 72 h, 10 ug/ml [1] is on record?
Answer: 86%

Question: What about the viability at 72 h, 10 ug/ml [2] of the same compound?
Answer: 97%

Question: And the selectivity ratio [3]?
Answer: ≤ 32

Question: And the Stability [4]?
Answer: 108%

Question: And the Stability [5]?
Answer: 101%

Question: And the Stability [6]?
Answer: 109%

Question: And the Stability [7]?
Answer: 126%

Question: What about the Stability ([8]; buffer, 24 h) of the same compound?
Answer: 127%

Question: And the remaining at 48 h [9]?
Answer: 111%

Question: And the Activity (Danio rerio [10])?
Answer: Non-Toxic

Question: Which results are given for `CC1CCCCC1NC(=O)CSc1nc2ccccc2c(=O)[nH]1` (stereo unspecified)?
Answer: viability at 72 h, 10 ug/ml [1]: 94%; viability at 72 h, 10 ug/ml [2]: 99%; selectivity ratio [3]: ≤ 32; Stability [4]: 128%; Stability [5]: 137%; Stability [6]: 138%; Stability [7]: 142%; remaining at 24 h [8]: 81%; remaining at 48 h [9]: 80%; Activity (Danio rerio [10]): Non-Toxic

Question: With `O=C(CSc1nc2ccccc2c(=O)[nH]1)NC1CCCCCC1` as the compound, how does the viability at 72 h, 10 ug/ml [1] read?
Answer: 99%

Question: What about the viability at 72 h, 10 ug/ml [2] of the same compound?
Answer: 88%

Question: What about the selectivity ratio [3] of the same compound?
Answer: ≤ 32

Question: What about the Stability [4] of the same compound?
Answer: 80%

Question: What about the Stability [5] of the same compound?
Answer: 92%

Question: What about the Stability [6] of the same compound?
Answer: 122%

Question: What about the Stability [7] of the same compound?
Answer: 123%

Question: What about the remaining at 24 h [8] of the same compound?
Answer: 66%

Question: And the remaining at 48 h [9]?
Answer: 71%

Question: And the Activity (Danio rerio [10])?
Answer: Non-Toxic

Question: What does the source list for `CC1CCCC(NC(=O)CSc2nc3ccccc3c(=O)[nH]2)C1` (stereo unspecified)?
Answer: viability at 72 h, 10 ug/ml [1]: 89%; viability at 72 h, 10 ug/ml [2]: 88%; selectivity ratio [3]: ≤ 32; Stability [4]: 101%; Stability [5]: 102%; Stability [6]: 100%; Stability [7]: 95%; remaining at 24 h [8]: 97%; remaining at 48 h [9]: 98%; Activity (Danio rerio [10]): Non-Toxic

Question: With `O=C(CSc1nc2ccccc2c(=O)[nH]1)NCC1CCCCC1` as the compound, how does the viability at 72 h, 10 ug/ml [1] read?
Answer: 79%

Question: And the viability at 72 h, 10 ug/ml [2]?
Answer: 88%

Question: What about the selectivity ratio [3] of the same compound?
Answer: ≤ 32

Question: What about the Stability [4] of the same compound?
Answer: 103%

Question: What about the Stability [5] of the same compound?
Answer: 112%

Question: What about the Stability [6] of the same compound?
Answer: 114%

Question: What about the Stability [7] of the same compound?
Answer: 125%

Question: What about the remaining at 24 h [8] of the same compound?
Answer: 104%

Question: What about the remaining at 48 h [9] of the same compound?
Answer: 105%

Question: And the Activity (Danio rerio [10])?
Answer: Non-Toxic

Question: For `CC1CCC(NC(=O)CSc2nc3ccccc3c(=O)[nH]2)CC1` (stereo unspecified), which viability at 72 h, 10 ug/ml [1] is on record?
Answer: 89%

Question: And the viability at 72 h, 10 ug/ml [2]?
Answer: 94%

Question: What about the selectivity ratio [3] of the same compound?
Answer: ≤ 32

Question: And the Stability [4]?
Answer: 97%

Question: What about the Stability [5] of the same compound?
Answer: 100%

Question: What about the Stability [6] of the same compound?
Answer: 111%

Question: What about the Stability [7] of the same compound?
Answer: 125%

Question: What about the remaining at 24 h [8] of the same compound?
Answer: 43%

Question: And the remaining at 48 h [9]?
Answer: 48%

Question: What about the Activity (Danio rerio [10]) of the same compound?
Answer: Non-Toxic

Question: Which Activity (Danio rerio [11]) does the source give for `C[C@H]1CC[C@H](NC(=O)CSc2nc3ccccc3c(=O)[nH]2)CC1` here?
Answer: Toxic

Question: And the viability at 72 h, 10 ug/ml [1]?
Answer: 83%

Question: And the viability at 72 h, 10 ug/ml [2]?
Answer: 97%

Question: What about the selectivity ratio [3] of the same compound?
Answer: ≤ 32

Question: And the Stability [4]?
Answer: 76%

Question: And the Stability [5]?
Answer: 47%

Question: And the Stability [6]?
Answer: 26%

Question: And the Stability [7]?
Answer: 20%

Question: What about the remaining at 24 h [8] of the same compound?
Answer: 51%

Question: What about the remaining at 48 h [9] of the same compound?
Answer: 50%

Question: And the Activity (Danio rerio [10])?
Answer: Non-Toxic
